Source: PubChem (Johns Hopkins Ion Channel Center)
hERG protect – hERG rescue from dofetilide block, primary screen, cell-based, CHO-hERG, FluxOR thallium flux, dofetilide IC70. Voltage-gated inwardly rectifying potassium channel KCNH2 (Homo sapiens), Q12809. dofetilide IC70 present. activation (rescue from dofetilide block), less the hit threshold, % at 10 µM. 310,000 tested, 0.51% active;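 active = activation above the mean of controls blocked by dofetilide plus 5 SD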;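 also: thallium influx through hERG after potassium depolarization seen as dye fluorescence rise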
KCNK9 inh – KCNK9 potassium channel inhibitors, primary screen, HEK293 cells, thallium flux; FluxOR thallium flux fluorescence; active compounds read low; 310,000 tested, 1.2% active; B-score at 10 µM; Potassium channel subfamily K member 9 (Homo sapiens), Q9NPC2; AID 488922, 2010;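 active = ratio B-score over 3 SD below the library mean, with starting fluorescence within 5 SD of its mean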;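 also: negative B-score means less thallium flux so channel inhibition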
Target sequence (Q9NPC2 whole entry, looked up): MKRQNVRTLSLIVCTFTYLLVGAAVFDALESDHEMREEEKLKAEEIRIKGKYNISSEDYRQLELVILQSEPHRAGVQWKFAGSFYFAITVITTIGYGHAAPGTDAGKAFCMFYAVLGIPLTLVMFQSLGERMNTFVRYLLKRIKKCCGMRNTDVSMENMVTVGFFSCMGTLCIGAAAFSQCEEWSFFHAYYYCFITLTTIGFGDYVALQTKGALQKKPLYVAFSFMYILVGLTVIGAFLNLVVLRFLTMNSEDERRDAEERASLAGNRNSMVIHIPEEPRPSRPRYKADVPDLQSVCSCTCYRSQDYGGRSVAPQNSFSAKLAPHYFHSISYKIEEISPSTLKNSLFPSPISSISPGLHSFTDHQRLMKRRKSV
KCNQ1 block – inhibitors of human KCNQ1 channel, primary screen, cell-based, thallium flux, high-throughput; 310,000 tested, 1.3% active; Potassium voltage-gated channel subfamily KQT member 1 (Homo sapiens), P51787; B-score at 10 µM; AID 2642, 2010; CHO-K1 KCNQ1, FluxOR thallium flux fluorescence; active compounds read high;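 active = compounds whose thallium flux B-score, printed positive for inhibition, exceeds three library SD while starting fluorescence stays within three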;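 also: channel opened by potassium depolarization with thallium stimulus after 20 min compound exposure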
KCNK3 inh – human KCNK3 channel inhibitors, primary screen, CHO cells, FluxOR thallium flux, B-score; AID 602410, 2012; B-score at 10 µM; Potassium channel subfamily K member 3 (Homo sapiens), O14649; 340,000 tested, 0.84% active; FluxOR fluorescence; active compounds read low;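 active = B-score under library mean minus 4 SD, starting fluorescence ratio at most library mean plus 5 SD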;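 also: more negative B-score means stronger inhibition of thallium flux through KCNK3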
KCNQ1 pot – potentiators or activators of KCNQ1 channel, primary screen, cell-based, thallium flux, high-throughput; 310,000 tested, 0.35% active; AID 2648, 2010; Potassium voltage-gated channel subfamily KQT member 1 (Homo sapiens), P51787; B-score at 10 µM; CHO-K1 KCNQ1, thallium flux FluxOR fluorescence; active compounds read high;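 active = fluorescence ratio B-score, a plate-corrected score, at least three library SD, with initial intensity B-score within 5 SD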
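System: CHO-K1 cells stably expressing KCNQ1 / Medium: assay buffer for compound exposure, DMSO matched across wells / Reagent: thallium- and potassium-containing depolarizing buffer / Compound: one concentration, matched DMSO / Incubation: 20 min compound pretreatment at room temperature / Measured by: kinetic FluxOR fluorescence, 10 s baseline plus 110 s post-stimulus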
KCNQ1 inh valid – KCNQ1 potassium channel inhibitors, confirmation, cell-based, Tl flux, duplicate; shares compounds with KCNQ1 block; KCNQ1 cell line, FluxOR thallium flux fluorescence; inhibition, % at 10 µM; 1,600 tested, 93% active; AID 588353, 2011;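 active = primary screen active, with duplicate mean exceeding buffer control mean plus 3 SD of buffer wells, cut at about 28% in these data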;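 also: 0% = buffer control ratio and 100% = XE991 inhibitor control ratio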
CHO Tl flux – thallium flux effects in parental CHO cells, counter-screen for KCNQ1 inhibitor project, cell-based, Tl flux; 1,600 tested, 21% active; fluorescence ratio (Tl flux) at 10 µM; shares compounds with KCNQ1 block; parental CHO-K1, FluxOR thallium flux fluorescence ratio; active compounds read low; zero means no signal rise above baseline;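 active = mean of duplicate thallium-flux fluorescence ratios in parental host cells more than 5 SD below the buffer control mean, cut at about 0.38 in these data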;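 also: ratio is peak minus minimum fluorescence divided by baseline fluorescence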
KCNQ1 ephys val – KCNQ1 channel inhibitors, confirmation, orthogonal assay, cell-based, automated electrophysiology; KCNQ1-CHO cells, automated patch clamp current; AID 624120, 2012; 490 tested, 20% active; shares compounds with KCNQ1 block; calls only at 10 µM;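 active = KCNQ1 current drop exceeding 3 SD of negative control wells, seen in both duplicate runs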;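 also: steady state current during a 2 s step from -80 to +40 mV; negative values mean current inhibition and positive values mean potentiation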
KCNQ2 inh – KCNQ2 channel inhibition, selectivity assay for KCNQ1 inhibitor project, cell-based. 1,600 tested, 71% active. shares compounds with KCNQ1 block. AID 651746, 2012. KCNQ2 cells, FluxOR thallium flux fluorescence. inhibition, % at 10 µM;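 active = mean percent inhibition of the KCNQ2 thallium signal more than 5 SD above the buffer-only control wells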;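 also: KCNQ2 expressed in CHO cells; 0% = buffer control wells and 100% = XE-991 inhibitor control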
KCNQ1 KCNE1 spec – KCNQ1/KCNE1 channel inhibition, selectivity assay for KCNQ1 inhibitor project, CHO-K1 cells, thallium flux, FluxOR | shares compounds with KCNQ1 block | FluxOR thallium flux fluorescence | inhibition, % at 10 µM | 1,600 tested, 77% active | AID 652147, 2013;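 active = mean percent inhibition of duplicate wells above the buffer-only control mean plus 3 SD of those controls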;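 also: 0% = buffer only wells and 100% = XE-991 inhibitor control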
* hit, by the source's call. Shown are actives, neighbours in structure and some others; about 3.1% of the full set was active somewhere.

How did O=C(CSc1ccc([N+](=O)[O-])cc1)NNC(=O)c1ccccc1F do in these assays?
hERG protect: -1.2; KCNK9 inh: inactive; KCNQ1 block: inactive; KCNK3 inh: inactive; KCNQ1 pot: inactive

How did O=C(Nc1ccccc1)Nc1cccc(Cl)c1 do in these assays?
hERG protect: -13.2; KCNK9 inh: inactive; KCNQ1 block: 13*; KCNK3 inh: inactive; KCNQ1 pot: inactive; KCNQ1 inh valid: 86.0*; CHO Tl flux: 0.512; KCNQ2 inh: 72.3%*; KCNQ1 KCNE1 spec: inactive

What do the screens show for `CCCCCOc1ccc(Br)cc1CSC(=N)N`?
hERG protect: -27.2; KCNK9 inh: inactive; KCNQ1 block: 9*; KCNK3 inh: inactive; KCNQ1 pot: inactive; KCNQ1 inh valid: 125.0*; CHO Tl flux: 0.369*; KCNQ2 inh: 86.3%*; KCNQ1 KCNE1 spec: 94.5%*

Results for Cc1ccc(Cl)cc1N1CCN(C(=O)c2cc3c(=O)[nH]c4ccccc4c3n2C)CC1 ?
hERG protect: -29.6; KCNK9 inh: inactive; KCNQ1 block: 12*; KCNK3 inh: inactive; KCNQ1 pot: inactive; KCNQ1 inh valid: 110.0*; CHO Tl flux: 0.512; KCNQ1 ephys val: inactive; KCNQ2 inh: 104.3%*; KCNQ1 KCNE1 spec: inactive

What do the screens show for `CCN(CC(=O)NCc1ccc(F)cc1)C(=O)c1cccc(S(=O)(=O)N(C)c2ccc(OC)cc2)c1`?
KCNK3 inh: inactive

Results for S=C(NCCNC(=S)Nc1ccccc1Cl)Nc1ccccc1Cl ?
hERG protect: -5.4; KCNK9 inh: inactive; KCNQ1 block: 7*; KCNK3 inh: inactive; KCNQ1 pot: inactive; KCNQ1 inh valid: 62.0*; CHO Tl flux: 0.588; KCNQ2 inh: 82.0%*; KCNQ1 KCNE1 spec: inactive

What do the screens show for `COc1cccc2sc(Nc3nc(-c4ccncc4)cs3)nc12`?
hERG protect: -26.6; KCNK9 inh: inactive; KCNQ1 block: inactive; KCNK3 inh: inactive; KCNQ1 pot: inactive

Results for CCN1CCC(O)(/C=C/c2ccc(C(C)C)cc2)C(C(=O)/C=C/c2ccc(C(C)C)cc2)C1 (centres undefined) ?
KCNK3 inh: inactive

How did Cc1ccc(NC(=O)C(c2ccc(Cl)cc2Cl)N2CCCC2)cc1 (centres undefined) do in these assays?
hERG protect: -9.3; KCNK9 inh: -7.08*; KCNQ1 block: 8*; KCNK3 inh: inactive; KCNQ1 pot: inactive; KCNQ1 inh valid: 91.5*; CHO Tl flux: 0.383; KCNQ1 ephys val: active; KCNQ2 inh: inactive; KCNQ1 KCNE1 spec: 152.5%*
